The target in assay [1] is T1, Neutrophil elastase (Homo sapiens) (UniProt P08246).
T1 sequence (whole entry): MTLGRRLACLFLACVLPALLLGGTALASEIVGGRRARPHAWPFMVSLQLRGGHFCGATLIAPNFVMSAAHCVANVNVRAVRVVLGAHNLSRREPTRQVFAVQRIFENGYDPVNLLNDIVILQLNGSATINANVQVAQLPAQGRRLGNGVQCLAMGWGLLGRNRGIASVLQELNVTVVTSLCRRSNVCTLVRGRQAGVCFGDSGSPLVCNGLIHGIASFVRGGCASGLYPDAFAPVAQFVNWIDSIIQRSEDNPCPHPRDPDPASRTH
The assay is described as follows: Inhibition of human neutrophil elastase. Summed up:
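Human elastase (final 70 nM; added from a stock in 0.05 mM sodium acetate/0.5 M NaCl pH 5.50) in 0.1 M HEPES/0.5 M NaCl pH 7.25 at 25 °C. Substrate was methoxysuccinyl-Ala-Ala-Pro-Val p-nitroaniline, with single inhibitor level from DMSO. […] read for 2 min against a DMSO-only hydrolysis control. % inhibition = (1 − v/vo)×100, mean of duplicate or triplicate runs.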

Assay [2] has as its target T2, Myeloblastin (Homo sapiens) (UniProt P24158).
T2 sequence (whole entry): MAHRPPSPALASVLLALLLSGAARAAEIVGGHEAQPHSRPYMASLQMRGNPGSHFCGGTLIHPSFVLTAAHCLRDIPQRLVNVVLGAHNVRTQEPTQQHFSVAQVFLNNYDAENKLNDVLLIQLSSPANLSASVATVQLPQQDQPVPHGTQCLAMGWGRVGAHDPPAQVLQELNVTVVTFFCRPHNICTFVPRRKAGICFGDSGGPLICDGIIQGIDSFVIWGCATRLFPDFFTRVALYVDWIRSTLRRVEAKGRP
The assay is described as follows: Inhibition of human neutrophil proteinase 3. The gist of the method: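 Human proteinase 3 (final 34.5 nM; added from a stock in 0.1 M phosphate pH 6.50) in 0.1 M HEPES/0.5 M NaCl pH 7.25 at 25 °C. Thiobenzyl ester substrate Boc-Ala-Ala-NVa-SBzl, with 5,5′-dithio-bis(2-nitrobenzoic acid) from DMSO and single inhibitor level from DMSO. Absorbance followed at […] for 2 min against an uninhibited hydrolysis control. % inhibition = (1 − v/vo)×100, duplicate or triplicate mean.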

Calls of active or inactive are those of the source. The calls are words filed in the database; no cut-off is given here.

`CCN1CN(Cc2cccc(NC(=O)CCOC)c2)S(=O)(=O)N1CC`: the inhibition entry in assay [1] and in assay [2] was “inactive” each time.

Take `CCN1CN(Cc2cn(CC(=O)c3ccccc3F)nn2)S(=O)(=O)N1CC`: the inhibition result in assay [1] and in assay [2] was “inactive” throughout.

Take `CCN1CN(Cc2cccc(NC(=O)c3cccc(OC)c3)c2)S(=O)(=O)N1CC`: the inhibition result in assay [1] and in assay [2] was “inactive” throughout.

For `CCN1CN(Cc2cn(CC(=O)c3cccs3)nn2)S(=O)(=O)N1CC`, the inhibition entry in assay [1] and in assay [2] was “inactive” in each case.

For `CCN1CN(Cc2cccc(NC(=O)NCCc3ccccc3)c2)S(=O)(=O)N1CC`, the inhibition result in assay [1] and in assay [2] was “inactive” each time.

Turning to `CCN1CN(Cc2cccc(NC(=O)c3ccccc3)c2)S(=O)(=O)N1CC`, the inhibition result in assay [1] and in assay [2] was “inactive” throughout.

For `CCN1CN(Cc2cccc(NC(=O)c3cccc(Oc4ccccc4)c3)c2)S(=O)(=O)N1CC`, the inhibition result in assay [1] and in assay [2] was “inactive” each time.

Consider `CCN1C(=O)N(C(Cc2ccccc2)C(=O)Nc2ccccc2NC(=O)OCC(C)C)S(=O)(=O)N1CC` (stereo unspecified), for which the inhibition entry in assay [1] was “Active”. Moreover, the inhibition result in assay [2] was “inactive”.

The record behind these values is ChEMBL document CHEMBL1156838, “Utilization of the 1,2,3,5-thiatriazolidin-3-one 1,1-dioxide scaffold in the design of potential inhibitors of human neutrophil proteinase 3” (Bioorg Med Chem, 2010).
